Test results from ChEMBL document CHEMBL3414471 (J Med Chem, 2015).
Activity calls are given as the source filed them. The rule behind the calls is not given here.

Legend:
hERG (KCNH2) [1] = target: T1, hERG (KCNH2) (Homo sapiens, UniProt Q12809); assay: (§1) Inhibition of human ERG channel expressed in CHO cells at […] by patch clamp method; type: cell-based; details: CHO cells expressing human ERG channel
CYP2C19 = CYP2C19 (Homo sapiens, UniProt P33261); assay: Inhibition of human CYP2C19 using omeprazole as substrate at 10 uM; type: ADME; details: probe omeprazole
[2] = target: T2, 5-hydroxytryptamine receptor 2A (Homo sapiens, UniProt P28223); assay: Agonist activity at human 5-HT2A receptor expressed in HEK293 cells assessed as calcium flux by FLIPR assay; type: functional, cell-based
hERG (KCNH2) [3] = target: T1, hERG (KCNH2); assay: Inhibition of human ERG channel expressed in CHO cells at 3.3 uM by patch clamp method; type: cell-based; details: CHO cells expressing human ERG channel
Method in brief: (§2)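 hERG current recorded in CHO cells by automated patch clamp; percent inhibition at 0.37, 1.1, 3.3, 10 and 30 µM.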

[4] = target: T3, 5-hydroxytryptamine receptor 2B (Homo sapiens, UniProt P41595); assay: Agonist activity at human 5-HT2B receptor expressed in HEK293 cells assessed as calcium flux at 10 uM by FLIPR assay; type: functional, cell-based
Method in brief: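 Flp-In-293 cells stably expressing human 5-HT2A, 5-HT2B or 5-HT2C-INI, grown in DMEM with 10% dialyzed FBS, then plated for 24 h in 1% dialyzed FBS. Cells were loaded 1 h at 37 °C with calcium dye in Hepes-buffered HBSS, pH 7.40, containing 2.5 mM probenecid. FLIPR read 10 s baseline, then 120 s after drug addition.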

Homo sapiens = organism: Homo sapiens; assay: Selectivity ratio of EC50 for human 5-HT2A receptor to EC50 for human 5HT2C receptor
hERG (KCNH2) [5] = target: T1, hERG (KCNH2); assay: as §1; type: cell-based; details: CHO cells expressing human ERG channel; remark: listed apart in the source
hERG (KCNH2) [6] = target: T1, hERG (KCNH2); assay: Inhibition of human ERG channel expressed in CHO cells at 30 uM by patch clamp method; type: cell-based; details: CHO cells expressing human ERG channel; method in brief: as §2
hERG (KCNH2) [7] = target: T1, hERG (KCNH2); assay: Inhibition of human ERG channel expressed in CHO cells at 10 uM by patch clamp method; type: cell-based; details: CHO cells expressing human ERG channel; method in brief: as §2
[8] = target: T2, 5-hydroxytryptamine receptor 2A; assay: Agonist activity at human 5-HT2A receptor expressed in HEK293 cells assessed as calcium flux by FLIPR assay relative to 5-HT; type: functional, cell-based
Method in brief: (§3)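 Flp-In-293 cells stably expressing human 5-HT2A, 5-HT2B or 5-HT2C-INI; grown 24–48 h in DMEM/10% dialyzed FBS, plated on poly-L-Lys at 12000 cells/well in 1% dialyzed FBS for 24 h. Loaded 1 h at 37 °C with calcium dye in HBSS, 20 mM Hepes pH 7.40, 2.5 mM probenecid.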

[9] = target: T4, 5-hydroxytryptamine receptor 2C (Homo sapiens) (UniProt P28335); assay: Agonist activity at human 5-HT2C receptor expressed in HEK293 cells assessed as calcium flux by FLIPR assay relative to 5-HT; type: functional, cell-based; method in brief: as §3
T4 sequence (whole entry): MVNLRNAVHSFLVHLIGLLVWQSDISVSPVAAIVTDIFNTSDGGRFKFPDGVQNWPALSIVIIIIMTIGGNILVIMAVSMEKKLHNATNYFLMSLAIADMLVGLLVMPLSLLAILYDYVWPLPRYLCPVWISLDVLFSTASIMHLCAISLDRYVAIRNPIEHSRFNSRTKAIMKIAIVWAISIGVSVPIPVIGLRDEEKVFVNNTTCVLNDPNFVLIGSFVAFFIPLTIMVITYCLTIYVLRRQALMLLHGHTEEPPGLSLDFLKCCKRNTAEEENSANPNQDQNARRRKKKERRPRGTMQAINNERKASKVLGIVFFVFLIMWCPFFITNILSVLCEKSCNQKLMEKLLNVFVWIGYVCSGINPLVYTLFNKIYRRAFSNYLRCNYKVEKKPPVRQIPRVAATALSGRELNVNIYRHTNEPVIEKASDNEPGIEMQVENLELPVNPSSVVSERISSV

[10] = target: Voltage-gated inwardly rectifying potassium channel KCNH2 (Homo sapiens, UniProt Q12809); assay: Inhibition of human ERG channel expressed in CHO cells by patch clamp method; type: cell-based; details: human, cho
Mus musculus = assay: Antipsychotic activity in C57BL/6J mouse assessed as reduction of amphetamine-induced locomotor activity at 10 to 20 mg/kg, ip administered 15 mins prior to amphetamine challenge measured for 105 mins by open field test relative to vehicle-treated control; type: functional, organism-based
CYP2B6 = target: T5, CYP2B6 (Homo sapiens, UniProt P20813); assay: Inhibition of human CYP2B6 using bupropion as substrate at 10 uM; type: ADME; details: probe bupropion
T5 sequence (P20813 whole entry): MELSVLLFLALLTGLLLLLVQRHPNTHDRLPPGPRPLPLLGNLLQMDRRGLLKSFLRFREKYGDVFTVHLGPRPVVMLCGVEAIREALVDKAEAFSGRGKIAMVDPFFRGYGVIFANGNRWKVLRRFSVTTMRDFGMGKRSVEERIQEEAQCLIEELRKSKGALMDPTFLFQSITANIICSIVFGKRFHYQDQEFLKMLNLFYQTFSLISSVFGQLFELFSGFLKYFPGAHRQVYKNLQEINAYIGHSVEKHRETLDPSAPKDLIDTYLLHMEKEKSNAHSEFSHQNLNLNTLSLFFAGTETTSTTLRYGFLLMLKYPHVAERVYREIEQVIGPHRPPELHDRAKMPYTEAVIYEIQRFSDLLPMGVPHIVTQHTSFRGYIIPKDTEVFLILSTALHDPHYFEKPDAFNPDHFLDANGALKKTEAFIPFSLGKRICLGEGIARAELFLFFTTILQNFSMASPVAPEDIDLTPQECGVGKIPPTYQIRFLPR

[11] = target: Alpha-2A adrenergic receptor (Homo sapiens, UniProt P08913); assay: Binding affinity to adrenergic alpha-2A receptor (unknown origin)
CYP2C9 = CYP2C9 (Homo sapiens, UniProt P11712); assay: Inhibition of human CYP2C9 using diclofenac as substrate at 10 uM; type: ADME; details: probe diclofenac
[12] = target: T6, 5-hydroxytryptamine receptor 2C (Homo sapiens, UniProt P28335); assay: Agonist activity at human 5-HT2C receptor expressed in HEK293 cells assessed as calcium flux by FLIPR assay; type: functional, cell-based
T6 sequence (P28335 whole entry): T4 sequence (whole entry)

CYP3A4 = CYP3A4 (Homo sapiens, UniProt P08684); assay: Inhibition of human CYP3A4 using midazolam as substrate at 10 uM; type: ADME; details: probe midazolam
Method in brief: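 Human liver microsomes with test compound at 10 µM; percent inhibition determined using bupropion (2B6), dextromethorphan (2D6) or midazolam (3A/3A4) as probe substrates.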

CYP2D6 = CYP2D6 (Homo sapiens, UniProt P10635); assay: Inhibition of human CYP2D6 using dextromethorphan as substrate at 10 uM; type: ADME; details: probe dextromethorphan
[13] = target: T3, 5-hydroxytryptamine receptor 2B; assay: Agonist activity at 5HT2B receptor (unknown origin) relative to control; method in brief: as §3

T1 sequence (Q12809 whole entry): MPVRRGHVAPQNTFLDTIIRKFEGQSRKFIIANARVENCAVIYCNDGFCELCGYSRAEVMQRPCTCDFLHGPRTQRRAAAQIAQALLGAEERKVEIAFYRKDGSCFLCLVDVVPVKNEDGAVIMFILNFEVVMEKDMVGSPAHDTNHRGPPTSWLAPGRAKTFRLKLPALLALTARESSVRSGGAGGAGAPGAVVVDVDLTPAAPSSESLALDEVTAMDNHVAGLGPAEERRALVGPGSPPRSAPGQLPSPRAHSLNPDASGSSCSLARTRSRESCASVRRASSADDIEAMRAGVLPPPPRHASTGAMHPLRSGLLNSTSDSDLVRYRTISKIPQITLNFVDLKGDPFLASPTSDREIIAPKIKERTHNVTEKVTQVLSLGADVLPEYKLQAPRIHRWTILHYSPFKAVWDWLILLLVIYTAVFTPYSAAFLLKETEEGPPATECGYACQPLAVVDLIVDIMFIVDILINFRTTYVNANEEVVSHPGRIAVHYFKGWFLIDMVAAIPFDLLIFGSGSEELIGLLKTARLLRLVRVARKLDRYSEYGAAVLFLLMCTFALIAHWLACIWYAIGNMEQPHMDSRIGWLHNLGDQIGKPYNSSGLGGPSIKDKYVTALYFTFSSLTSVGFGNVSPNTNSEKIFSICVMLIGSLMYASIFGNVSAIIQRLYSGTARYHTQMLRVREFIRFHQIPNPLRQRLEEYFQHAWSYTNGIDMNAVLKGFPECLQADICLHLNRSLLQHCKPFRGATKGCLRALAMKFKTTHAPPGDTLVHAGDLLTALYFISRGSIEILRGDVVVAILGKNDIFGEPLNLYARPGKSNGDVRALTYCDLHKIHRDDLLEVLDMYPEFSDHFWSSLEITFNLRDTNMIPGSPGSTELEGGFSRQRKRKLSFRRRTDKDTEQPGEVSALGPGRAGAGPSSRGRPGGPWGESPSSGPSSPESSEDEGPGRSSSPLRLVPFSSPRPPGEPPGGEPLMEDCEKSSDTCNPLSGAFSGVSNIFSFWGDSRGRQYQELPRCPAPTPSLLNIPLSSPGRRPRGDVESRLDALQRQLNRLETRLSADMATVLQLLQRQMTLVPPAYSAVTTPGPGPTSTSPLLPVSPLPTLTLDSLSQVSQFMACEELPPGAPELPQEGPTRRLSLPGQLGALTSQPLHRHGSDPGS
T3 sequence (P41595 whole entry): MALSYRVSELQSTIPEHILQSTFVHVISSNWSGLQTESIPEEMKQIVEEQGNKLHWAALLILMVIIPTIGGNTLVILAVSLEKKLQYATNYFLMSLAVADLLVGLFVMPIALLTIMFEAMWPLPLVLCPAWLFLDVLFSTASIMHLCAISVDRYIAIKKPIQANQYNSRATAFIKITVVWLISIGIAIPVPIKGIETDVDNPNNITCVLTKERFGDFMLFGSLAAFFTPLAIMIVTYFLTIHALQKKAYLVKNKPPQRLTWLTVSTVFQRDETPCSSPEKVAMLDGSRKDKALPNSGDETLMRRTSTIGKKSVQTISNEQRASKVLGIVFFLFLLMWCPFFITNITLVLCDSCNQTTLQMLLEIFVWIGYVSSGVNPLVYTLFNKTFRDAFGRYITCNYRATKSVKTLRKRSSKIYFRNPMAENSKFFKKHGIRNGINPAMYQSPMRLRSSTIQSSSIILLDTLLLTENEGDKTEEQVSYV
T2 sequence (P28223 whole entry): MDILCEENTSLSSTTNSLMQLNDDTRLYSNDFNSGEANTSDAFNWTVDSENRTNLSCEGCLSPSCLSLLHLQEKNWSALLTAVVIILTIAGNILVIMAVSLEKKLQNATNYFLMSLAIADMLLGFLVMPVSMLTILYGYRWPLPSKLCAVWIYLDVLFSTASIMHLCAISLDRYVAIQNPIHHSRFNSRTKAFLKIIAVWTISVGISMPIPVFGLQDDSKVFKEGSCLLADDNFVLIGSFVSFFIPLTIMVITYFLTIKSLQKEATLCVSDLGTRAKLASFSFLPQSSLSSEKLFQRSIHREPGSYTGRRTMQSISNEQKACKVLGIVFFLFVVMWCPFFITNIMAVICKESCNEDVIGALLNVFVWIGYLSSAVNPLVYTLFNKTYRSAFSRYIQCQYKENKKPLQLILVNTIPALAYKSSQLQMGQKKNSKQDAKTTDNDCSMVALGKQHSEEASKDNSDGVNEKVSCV
Sequence of CYP2C19 (P33261 whole entry): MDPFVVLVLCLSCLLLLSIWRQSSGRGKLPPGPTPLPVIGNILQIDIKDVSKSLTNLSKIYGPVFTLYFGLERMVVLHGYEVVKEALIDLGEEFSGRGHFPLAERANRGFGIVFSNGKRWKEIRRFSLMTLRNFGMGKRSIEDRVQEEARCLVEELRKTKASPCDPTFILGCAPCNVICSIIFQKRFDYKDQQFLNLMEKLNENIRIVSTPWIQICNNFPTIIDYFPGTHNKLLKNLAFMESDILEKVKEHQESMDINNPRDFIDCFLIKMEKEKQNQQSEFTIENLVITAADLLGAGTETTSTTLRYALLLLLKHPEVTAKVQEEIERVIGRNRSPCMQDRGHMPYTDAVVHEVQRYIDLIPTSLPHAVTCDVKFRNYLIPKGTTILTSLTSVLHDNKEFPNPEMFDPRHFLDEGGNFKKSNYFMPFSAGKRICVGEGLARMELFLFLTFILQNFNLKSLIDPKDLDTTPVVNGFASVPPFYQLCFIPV
Sequence of Alpha-2A adrenergic receptor (P08913 whole entry): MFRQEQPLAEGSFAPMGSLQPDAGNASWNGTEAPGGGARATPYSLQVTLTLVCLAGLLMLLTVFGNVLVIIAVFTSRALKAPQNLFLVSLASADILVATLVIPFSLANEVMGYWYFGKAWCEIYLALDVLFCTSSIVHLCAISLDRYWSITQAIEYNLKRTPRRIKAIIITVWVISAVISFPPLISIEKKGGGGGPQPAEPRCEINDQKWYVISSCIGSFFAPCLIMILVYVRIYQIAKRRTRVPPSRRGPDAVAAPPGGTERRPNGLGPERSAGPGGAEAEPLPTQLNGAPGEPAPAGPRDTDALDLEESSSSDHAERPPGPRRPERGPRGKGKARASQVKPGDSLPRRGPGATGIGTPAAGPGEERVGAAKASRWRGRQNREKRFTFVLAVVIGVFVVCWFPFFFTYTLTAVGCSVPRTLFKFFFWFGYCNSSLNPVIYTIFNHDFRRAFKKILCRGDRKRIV
Sequence of Voltage-gated inwardly rectifying potassium channel KCNH2 (Q12809 whole entry): as the sequence (Q12809 whole entry) above
Sequence of CYP3A4 (P08684 whole entry): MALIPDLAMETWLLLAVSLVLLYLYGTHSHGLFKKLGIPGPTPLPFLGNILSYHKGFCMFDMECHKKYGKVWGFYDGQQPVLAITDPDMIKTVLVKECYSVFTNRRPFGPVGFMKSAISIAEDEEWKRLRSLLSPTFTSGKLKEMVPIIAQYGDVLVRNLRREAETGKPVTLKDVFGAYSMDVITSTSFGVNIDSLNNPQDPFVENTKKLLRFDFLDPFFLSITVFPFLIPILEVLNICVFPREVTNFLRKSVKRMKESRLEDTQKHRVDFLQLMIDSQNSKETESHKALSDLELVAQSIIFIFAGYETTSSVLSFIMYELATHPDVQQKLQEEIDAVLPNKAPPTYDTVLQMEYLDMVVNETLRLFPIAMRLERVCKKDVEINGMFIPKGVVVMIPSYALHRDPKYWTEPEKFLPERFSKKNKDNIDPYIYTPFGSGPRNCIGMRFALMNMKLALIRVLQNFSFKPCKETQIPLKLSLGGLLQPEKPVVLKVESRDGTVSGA

Row | SMILES | inhibition at […] (hERG (KCNH2) [1]) [%] | inhibition at 10 µM (CYP2C19) [%] | EC50 [2] [nM] | inhibition at 3.3 µM (hERG (KCNH2) [3]) [%] | Activity [4] | Ratio EC50 (Homo sapiens) | inhibition at […] (hERG (KCNH2) [5]) [%] | inhibition at 30 µM (hERG (KCNH2) [6]) [%] | inhibition at 10 µM (hERG (KCNH2) [7]) [%] | Emax [8] [%] | Emax [9] [%] | inhibition (INH) [10] | Activity (Mus musculus) | inhibition at 10 µM (CYP2B6) [%] | Ki [11] [nM] | inhibition at 10 µM (CYP2C9) [%] | EC50 [12] [nM] | inhibition at 10 µM (CYP3A4) [%] | inhibition at 10 µM (CYP2D6) [%] | Emax [13] [%]
1 | Cl.NC[C@H]1C[C@@H]1c1cc(F)ccc1OCCF | 11 | 26 | 359 | 15 | inactive | > 100 | 6 | 35 | 25 | 76 | 89 | Dose-dependent effect | Active | 6 | < 1000 | 16 | 3.4 | 10 | 24 | 
2 | c1cc2c3c(c1)[C@H]1CCC[C@H]1CN3CCNC2 |  |  |  |  |  |  |  |  |  |  |  |  |  |  |  |  |  |  |  | 50
3 | NC[C@@H]1C[C@H]1c1cc(F)ccc1OCCF |  |  | 2990 |  | inactive |  |  |  |  | 20 | 77 |  |  |  |  |  | 514 |  |  | 
